Screens: PubChem, Broad Institute
SR-BI DiI-HDL act – enhances SR-BI lipid uptake from DiI-HDL; CHO ldlA[mSR-BI] cells, DiI-HDL uptake fluorescence, 3 h; 100 = double the neutral-control signal; activation, % at 12.5 µM; actives 0.096% (n = 320,000); AID 504775;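 active = mean replicate activation of at least 60% and every replicate at or above 60%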;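 also: 0% = median plate neutral-control signal and 100% = twice that signal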
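Test system: SR-BI-overexpressing, LDLR-lacking CHO cells; Also added: labelled HDL, 10 µg/mL; Measured by: bottom-read cell fluorescence after medium removal, ex 550/em 595 nm; Timing: 3 h uptake period with compound, 37 °C; Buffer or medium: F12, 0.5% BSA, 25 mM HEPES; Doses: single compound concentration, delivered by pin transfer.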
CDK5 p35 inh – blocks human CDK5/p35 kinase activity. Q00535+Q15078. actives 0.01% (n = 330,000). Recombinant CDK5/p35, ADP-Glo luminescence, 60 min. AID 488839. inhibition, % at 10 µM;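 active = highest replicate inhibition of at least 50% and at least 75% of replicates reaching 50%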;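 also: plate controls were DMSO neutral control for no effect and GW8510 at 10 µM for full effect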
SR-BI HDL uptake – blocks mouse SR-BI lipid uptake from DiI-HDL; inhibition, % at 12.5 µM; actives 0.96% (n = 320,000); ldlA[mSR-BI] CHO cells, DiI-HDL uptake fluorescence, 3 h; Q61009; AID 488896;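 active = mean replicate inhibition of at least 70% and a set share of replicates each scoring 70 or more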;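 also: 0% = median of neutral control wells and 100% = median of positive control wells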
dFosB activator – enhances mouse delta FosB homodimer DNA binding; P13346; purified delta FosB, TAMRA-CDK5 oligo fluorescence polarization; percent of positive-control signal above neutral wells; activation, % at 25 µM; actives 0.99% (n = 340,000);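 active = mean activation above about 17%, with every replicate also reaching it, limit read from the data, passing the limit was not always enough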
Target sequence (P13346 whole entry, looked up): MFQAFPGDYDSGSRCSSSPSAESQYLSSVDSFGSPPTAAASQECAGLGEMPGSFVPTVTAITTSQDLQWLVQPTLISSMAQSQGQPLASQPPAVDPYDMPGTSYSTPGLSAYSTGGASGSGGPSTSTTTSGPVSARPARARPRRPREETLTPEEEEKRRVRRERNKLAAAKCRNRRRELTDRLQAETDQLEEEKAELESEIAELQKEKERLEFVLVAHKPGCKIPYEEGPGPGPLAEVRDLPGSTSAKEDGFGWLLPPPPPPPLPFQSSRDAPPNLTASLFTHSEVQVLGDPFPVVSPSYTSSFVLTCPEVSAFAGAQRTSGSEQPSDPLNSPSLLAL
DiI quench – quenches DiI-HDL fluorescence, an SR-BI assay artifact | shares compounds with SR-BI HDL uptake | AID 540326 | actives 20% (n = 470) | cell-free DiI-HDL fluorescence quenching, 30 min | AC50, µM (series often up to 35 µM), for the others: at the top dose activity change, negative = quenching;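 active = quenching, a falling signal, with AC50 below a set limit tied to the top valid dose, actives reach about 32 µM in these data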
An asterisk follows results filed as active; ? = inconclusive; . = not tested or not shown; ! = a repeat was not active. Rows were chosen to be rich in hits. Some 2% of all compounds tested hit in one or more screens of this group.

SMILES	SR-BI DiI-HDL act	CDK5 p35 inh	SR-BI HDL uptake	dFosB activator	DiI quench
O=C(Nc1cccc(Cl)c1)Nc1sccc1-c1nc2ccccc2s1	-106	2	106*	3	11%
Cc1cc(C(=O)OCC(=O)N2CC(=O)Nc3ccccc32)no1	-1	0	1	-4	.
O=C(Cc1cccc(NC(=O)C2CCN(C(=O)c3ccccc3)CC2)c1)Nc1cccc(C(=O)N2CCCCC2)c1	-1	1	1	-9	.
COCCN(C(=O)COC(=O)c1ccccc1Nc1ccccc1)c1c(N)n(Cc2ccccc2)c(=O)[nH]c1=O	-74	-1	74*	-6	4%
CCN(CC)S(=O)(=O)c1ccc(=O)n(CC(=O)N2CCCc3cc(C)ccc32)c1	5	1	-5	-8	.
CCNC(=O)c1ccc(NS(=O)(=O)c2ccc3[nH]c(=O)[nH]c3c2)cc1	2	0	-2	-12	.
CCOC(=O)C(=O)Nc1nc(-c2ccc3c(c2)CCN3C(=O)C2CC2)c(C)s1	-56	-1	56	-11	-11%
CCOC(=O)c1sc2nc(N3CCOCC3)c3c(c2c1N)CCC3	-74	-1	74*	-4	.
O=C(c1cn(-c2ccccc2)nc1-c1cccc([N+](=O)[O-])c1)N1CCCCC1	-73	0	73*	-1	-19%
CN(C)S(=O)(=O)N1CCN(C(=O)N(c2ccccc2)c2ccccc2)CC1	-70	-2	?	4	-2%
CCOC(=O)C1=CN(c2cccc(F)c2)C=C(C(=O)OCC)C1c1cc(OC)c(O)c([N+](=O)[O-])c1	2	-1	-2	-18	7.7µM*
OCCNc1nc2ccccc2nc1NCCO	3	-1	-3	-7	.
Clc1ccc2c(NCc3ccccn3)ccnc2c1	7	0	-7	-4	.
COc1ccc(CC(=O)Nc2ccc(-c3cn4ccc(C)cc4n3)cc2)cc1	-83	-1	83*	-6	.
O=[N+]([O-])c1ccc(O)c(/C=N/NC2=NS(=O)(=O)c3ccccc32)c1	-88	-1	88*	4	.
COc1ccc(C(=O)N/N=C/c2ccccc2C(=O)O)cc1OC	.	-5	.	4	.
Cc1ccc(NC(=O)c2cc(S(=O)(=O)N3CCOCC3)c(Br)s2)cc1	-73	2	?	0	3%
COc1ccc2c(c1)CC(C1(O)C(=O)N(C)c3ccccc31)C2=O (stereo not drawn)	-85	1	85*	3	-5%
Cc1cc(C)nc(N/N=C/c2cc3c(cc2[N+](=O)[O-])OCO3)n1	-37	-3	37	7	.
Cc1ccc2c(c1)cc1c(=O)n(CC(=O)NCc3ccccn3)nc(C)n12	-1	.	1	5	.
COc1ccc(/C=N/N(C(C)=O)c2nc(-c3ccc(C)cc3)cs2)cc1	-37	-1	37	3	.
O=C(Nc1ccc2c(c1)CN(Cc1ccc(CO)o1)CC2)c1ccc(C(F)(F)F)cc1	-54	1	54	-9	.
CCC(C(=O)NC1CCCC1)N(C(=O)Cn1nnc(-c2ccc(OC)c(OC)c2)n1)c1cccc(O)c1 (stereo not drawn)	-28	-1	28	-12	0%
COc1ccc(N(CC(=O)NC2CCCC2)C(=O)Cn2nnc(-c3ccc(OC)c(OC)c3)n2)cc1	-80	0	80*	-9	-4%
CCCOc1ccc(C(=O)Nc2ccc(S(=O)(=O)N3C[C@@H]4C[C@@H](C3)c3cccc(=O)n3C4)cc2)cc1	-57	1	57	14	3%
CCC(C)n1ncn(-c2ccc(N3CCN(c4ccc(OCC5COC(Cn6cncn6)(c6ccc(Cl)cc6Cl)O5)cc4)CC3)cc2)c1=O (stereo not drawn)	-83	2	83*!	-6	-11%
C[C@@H](CN=[N+]=[N-])CN1CC[C@H](C(C)(C)C)CCC1=O	47	1	-47	5	.
O=C(NCC1CCCO1)C1CCN(C2CCN(Cc3cccs3)CC2)CC1 (stereo not drawn)	.	-1	.	10	.
O=C(NC1CCN(Cc2ccc3ccccc3c2)CC1)c1ccccc1	.	-4	.	-15	.
